Values after ≈ are worked out from the molar mass of the structure shown.
Key:
LoVo [1] = test: Antiproliferative activity against human multidrug-resistant LoVo cells assessed as growth inhibition at 100 ug/ml after 72 hrs; assay type: functional
[2] = Ratio of dissociation of enzyme-inhibitor-substrate complex to Ki for chymotrypsin
LoVo [3] = test: Antiproliferative activity against human LoVo cells after 72 hrs; assay type: functional, cell-based
MCF7 [4] = test: Antiproliferative activity against human MCF7 cells after 72 hrs; assay type: functional, cell-based; settings: MCF7, 72 h
A549 = test: Antiproliferative activity against human A549 cells assessed as growth inhibition at 100 ug/ml after 72 hrs; assay type: functional; settings: A549, 72 h
[5] = target: T1, Neutrophil elastase (Homo sapiens) (UniProt P08246); test: Inhibition of human neutrophil elastase at 5 uM after 15 mins
T1 sequence (whole entry): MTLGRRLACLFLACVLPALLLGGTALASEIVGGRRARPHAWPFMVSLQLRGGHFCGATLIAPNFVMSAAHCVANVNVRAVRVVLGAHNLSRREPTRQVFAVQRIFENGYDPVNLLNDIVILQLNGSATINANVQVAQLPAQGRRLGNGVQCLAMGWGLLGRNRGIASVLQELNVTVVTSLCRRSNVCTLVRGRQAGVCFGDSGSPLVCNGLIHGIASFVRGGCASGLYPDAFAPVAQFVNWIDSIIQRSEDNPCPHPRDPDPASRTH
In short: (§1)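 Single-point screen: each enzyme incubated with inhibitor at 37 °C, then residual activity measured. Inhibition below 5% was scored as no inhibition.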

[6] = target: Chymotrypsin-like elastase family member 1 (Sus scrofa) (UniProt P00772); test: Inhibition of porcine pancreatic elastase at 5 uM after 15 mins; in short: as §1
[7] = Inhibition of trypsin at 5 uM after 15 mins; in short: as §1
MCF7 [8] = test: Antiproliferative activity against human MCF7 cells assessed as growth inhibition at 100 ug/ml after 72 hrs; assay type: functional; settings: MCF7, 72 h
LoVo [9] = test: Antiproliferative activity against human LoVo cells assessed as growth inhibition at 100 ug/ml after 72 hrs; assay type: functional

Chain of Chymotrypsin-like elastase family member 1 (Sus scrofa) (P00772 whole entry): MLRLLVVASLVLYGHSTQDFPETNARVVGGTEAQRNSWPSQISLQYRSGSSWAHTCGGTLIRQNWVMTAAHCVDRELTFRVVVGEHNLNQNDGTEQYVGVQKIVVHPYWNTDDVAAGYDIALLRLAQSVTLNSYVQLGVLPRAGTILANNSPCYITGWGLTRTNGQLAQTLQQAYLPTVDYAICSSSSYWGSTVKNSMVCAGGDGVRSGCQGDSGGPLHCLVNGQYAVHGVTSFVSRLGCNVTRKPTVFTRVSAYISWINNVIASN

Which results are given for `COC(=O)c1ccc(OP(=O)(Oc2ccc(C(=O)OC)cc2)[C@@H](C)NC(=O)OCc2ccccc2)cc1`?
inhibition at 100 µg/mL (LoVo [1]): 46%; Ratio [2]: 1530 M⁻¹ s⁻¹; IC50 (LoVo [3]): 47 µg/mL (≈ 89.1 µM); IC50 (MCF7 [4]): 40 µg/mL (≈ 75.8 µM); inhibition at 100 µg/mL (A549): 25%

What does the source list for `CCCC[C@@H](NC(=O)OCc1ccccc1)P(=O)(Oc1ccc(SC)cc1)Oc1ccc(SC)cc1`?
inhibition [5]: < 5%; inhibition [6]: < 5%

Which inhibition [7] does the source give for `CCc1ccc(OP(=O)(Oc2ccc(CC)cc2)[C@H](NC(=O)OCc2ccccc2)C(C)C)cc1` here?
Its inhibition is under 5%.

Which inhibition at 100 µg/mL (LoVo [1]) does the source give for `CCC(NC(=O)OCc1ccccc1)P(=O)(Oc1ccc(C(=O)OC)cc1)Oc1ccc(C(=O)OC)cc1` (centres undefined) here?
The inhibition at 100 µg/mL was 38%.

And the Ratio [2]?
Its Ratio is 1070 M⁻¹ s⁻¹.

And the inhibition at 100 µg/mL (MCF7 [8])?
Its inhibition at 100 µg/mL is 49%.

What about the IC50 (LoVo [3]) of the same molecule?
The IC50 was 73 µg/mL (≈ 135 µM).

What about the inhibition at 100 µg/mL (A549) of the same molecule?
The inhibition at 100 µg/mL was 31%.

What does the source list for `CC(C)[C@@H](NC(=O)OCc1ccccc1)P(=O)(Oc1ccc(S(C)(=O)=O)cc1)Oc1ccc(S(C)(=O)=O)cc1`?
inhibition at 100 µg/mL (LoVo [9]): 15%; Ratio [2]: 707 M⁻¹ s⁻¹; inhibition at 100 µg/mL (MCF7 [8]): 19%; inhibition at 100 µg/mL (A549): 5%

What does the source list for `CCC[C@@H](NC(=O)OCc1ccccc1)P(=O)(Oc1ccc(C(=O)OC)cc1)Oc1ccc(C(=O)OC)cc1`?
inhibition at 100 µg/mL (LoVo [1]): 47%; Ratio [2]: < 50 M⁻¹ s⁻¹; IC50 (LoVo [3]): 47 µg/mL (≈ 84.6 µM); IC50 (MCF7 [4]): 52 µg/mL (≈ 93.6 µM); inhibition at 100 µg/mL (A549): 40%

Which inhibition [7] does the source give for `COc1ccc(OP(=O)(Oc2ccc(OC)cc2)[C@H](NC(=O)OCc2ccccc2)C(C)C)cc1` here?
The inhibition was under 5%.

With `CC(C)(C)C(=O)Oc1ccc(S(=O)(=O)Nc2ccccc2C(=O)NCC(=O)O)cc1` [SIVELESTAT] as the molecule, how does the inhibition at 100 µg/mL (LoVo [1]) read?
The inhibition at 100 µg/mL was 15%.

And the inhibition at 100 µg/mL (LoVo [9])?
The inhibition at 100 µg/mL was 20%.

What about the inhibition at 100 µg/mL (MCF7 [8]) of the same molecule?
Its inhibition at 100 µg/mL is 61%.

For `COc1ccc(OP(=O)(Oc2ccc(OC)cc2)[C@@H](CC(C)C)NC(=O)OCc2ccccc2)cc1`, which inhibition [5] is on record?
Its inhibition is under 5%.

For `CC(C)[C@@H](NC(=O)OCc1ccccc1)P(=O)(Oc1ccc(C(C)(C)C)cc1)Oc1ccc(C(C)(C)C)cc1`, which inhibition [6] is on record?
The inhibition was under 5%.

And the inhibition [7]?
Its inhibition is under 5%.

With `CCC(NC(=O)OCc1ccccc1)P(=O)(Oc1ccccc1)Oc1ccccc1` (centres undefined) as the molecule, how does the inhibition [6] read?
The inhibition was under 5%.

With `CC(C)[C@@H](NC(=O)OCc1ccccc1)P(=O)(Oc1ccc(C(C)(C)CC(C)(C)C)cc1)Oc1ccc(C(C)(C)CC(C)(C)C)cc1` as the molecule, how does the inhibition [5] read?
The inhibition was under 5%.

And the inhibition [6]?
Its inhibition is under 5%.

And the inhibition [7]?
The inhibition was under 5%.

With `CCC(NC(=O)OCc1ccccc1)P(=O)(Oc1ccc(Cl)cc1)Oc1ccc(Cl)cc1` (centres undefined) as the molecule, how does the Ratio [2] read?
Its Ratio is under 50 M⁻¹ s⁻¹.

Which inhibition [7] does the source give for `CCC(NC(=O)OCc1ccccc1)P(=O)(Oc1ccc(C(C)C)cc1)Oc1ccc(C(C)C)cc1` (centres undefined) here?
Its inhibition is under 5%.

For `C[C@@H](NC(=O)OCc1ccccc1)P(=O)(Oc1ccc(C(C)(C)C)cc1)Oc1ccc(C(C)(C)C)cc1`, which inhibition [7] is on record?
Its inhibition is under 5%.

For `CSc1ccc(OP(=O)(Oc2ccc(SC)cc2)[C@@H](CC(C)C)NC(=O)OCc2ccccc2)cc1`, which inhibition [6] is on record?
Its inhibition is under 5%.

With `CCCC[C@@H](NC(=O)OCc1ccccc1)P(=O)(Oc1ccc(C(C)(C)C)cc1)Oc1ccc(C(C)(C)C)cc1` as the molecule, how does the inhibition [7] read?
The inhibition was under 5%.

For `CCC(NC(=O)OCc1ccccc1)P(=O)(Oc1ccc(C)c(C)c1)Oc1ccc(C)c(C)c1` (centres undefined), which inhibition [5] is on record?
The inhibition was under 5%.

What about the inhibition [6] of the same molecule?
The inhibition was under 5%.

Which inhibition [6] does the source give for `C[C@@H](NC(=O)OCc1ccccc1)P(=O)(Oc1ccccc1)Oc1ccccc1` here?
Its inhibition is under 5%.

What about the inhibition [7] of the same molecule?
Its inhibition is under 5%.

Which results are given for `CSc1ccc(OP(=O)(Oc2ccc(SC)cc2)[C@@H](C)NC(=O)OCc2ccccc2)cc1`?
inhibition [6]: < 5%; inhibition [7]: < 5%

With `Cc1ccccc1OP(=O)(Oc1ccccc1C)[C@@H](CC(C)C)NC(=O)OCc1ccccc1` as the molecule, how does the inhibition [6] read?
Its inhibition is under 5%.

For `COC(=O)c1ccc(OP(=O)(Oc2ccc(C(=O)OC)cc2)[C@@H](CC(C)C)NC(=O)OCc2ccccc2)cc1`, which inhibition at 100 µg/mL (LoVo [1]) is on record?
Its inhibition at 100 µg/mL is 6%.

What about the inhibition at 100 µg/mL (LoVo [9]) of the same molecule?
The inhibition at 100 µg/mL was 22%.

And the Ratio [2]?
Its Ratio is under 50 M⁻¹ s⁻¹.

What about the inhibition at 100 µg/mL (MCF7 [8]) of the same molecule?
The inhibition at 100 µg/mL was 8%.

And the inhibition at 100 µg/mL (A549)?
The inhibition at 100 µg/mL was 3%.

Which inhibition [6] does the source give for `CSc1ccc(OP(=O)(Oc2ccc(SC)cc2)[C@H](NC(=O)OCc2ccccc2)C(C)C)cc1` here?
Its inhibition is under 5%.

With `CCCC[C@@H](NC(=O)OCc1ccccc1)P(=O)(Oc1ccc(C(=O)OC)cc1)Oc1ccc(C(=O)OC)cc1` as the molecule, how does the Ratio [2] read?
Its Ratio is under 50 M⁻¹ s⁻¹.

For `CCC(NC(=O)OCc1ccccc1)P(=O)(Oc1ccc(C(C)(C)C)cc1)Oc1ccc(C(C)(C)C)cc1` (centres undefined), which inhibition [5] is on record?
Its inhibition is under 5%.

What about the inhibition [6] of the same molecule?
Its inhibition is under 5%.

For `CC(C)[C@@H](NC(=O)OCc1ccccc1)P(=O)(Oc1ccccc1)Oc1ccccc1`, which inhibition [5] is on record?
Its inhibition is under 5%.

What about the inhibition [6] of the same molecule?
The inhibition was under 5%.

What about the inhibition [7] of the same molecule?
Its inhibition is under 5%.

Which inhibition [5] does the source give for `CCC(NC(=O)OCc1ccccc1)P(=O)(Oc1ccc(C)cc1)Oc1ccc(C)cc1` (centres undefined) here?
Its inhibition is under 5%.

And the inhibition [6]?
The inhibition was under 5%.

What does the source list for `CCC[C@@H](NC(=O)OCc1ccccc1)P(=O)(Oc1cc(C)cc(C)c1C)Oc1cc(C)cc(C)c1C`?
inhibition [5]: < 5%; inhibition [6]: < 5%

Which inhibition [5] does the source give for `CC(C)c1ccc(OP(=O)(Oc2ccc(C(C)C)cc2)[C@H](NC(=O)OCc2ccccc2)C(C)C)cc1` here?
Its inhibition is under 5%.

What about the inhibition [6] of the same molecule?
Its inhibition is under 5%.

What about the inhibition [7] of the same molecule?
Its inhibition is under 5%.

For `Cc1ccc(C)c(OP(=O)(Oc2cc(C)ccc2C)[C@@H](CC(C)C)NC(=O)OCc2ccccc2)c1`, which inhibition [5] is on record?
The inhibition was under 5%.

Which inhibition [6] does the source give for `CC(C)C[C@@H](NC(=O)OCc1ccccc1)P(=O)(Oc1ccc(Cl)cc1)Oc1ccc(Cl)cc1` here?
The inhibition was under 5%.

For `CCC[C@@H](NC(=O)OCc1ccccc1)P(=O)(Oc1ccc(OC)cc1)Oc1ccc(OC)cc1`, which inhibition [5] is on record?
The inhibition was under 5%.

What about the inhibition [6] of the same molecule?
Its inhibition is under 5%.

With `COC(=O)c1ccc(OP(=O)(Oc2ccc(C(=O)OC)cc2)[C@H](NC(=O)OCc2ccccc2)C(C)C)cc1` as the molecule, how does the inhibition at 100 µg/mL (LoVo [1]) read?
The inhibition at 100 µg/mL was 54%.

What about the inhibition [6] of the same molecule?
Its inhibition is under 5%.

And the Ratio [2]?
Its Ratio is under 50 M⁻¹ s⁻¹.

And the IC50 (LoVo [3])?
The IC50 was 32 µg/mL (≈ 57.6 µM).

What about the IC50 (MCF7 [4]) of the same molecule?
Its IC50 is 47 µg/mL (≈ 84.6 µM).

And the inhibition at 100 µg/mL (A549)?
Its inhibition at 100 µg/mL is 46%.

What does the source list for `CCC[C@@H](NC(=O)OCc1ccccc1)P(=O)(Oc1cc(C)c(C)c(C)c1)Oc1cc(C)c(C)c(C)c1`?
inhibition [5]: < 5%; inhibition [6]: < 5%; inhibition [7]: < 5%

Which inhibition [6] does the source give for `CCc1ccc(OP(=O)(Oc2ccc(CC)cc2)C(CC)NC(=O)OCc2ccccc2)cc1` (centres undefined) here?
Its inhibition is under 5%.

Which results are given for `CCC[C@@H](NC(=O)OCc1ccccc1)P(=O)(Oc1cccc(C)c1C)Oc1cccc(C)c1C`?
inhibition [5]: < 5%; inhibition [6]: < 5%

What does the source list for `CCCC[C@@H](NC(=O)OCc1ccccc1)P(=O)(Oc1ccccc1)Oc1ccccc1`?
inhibition [6]: < 5%; inhibition [7]: < 5%

Which inhibition [5] does the source give for `Cc1ccc(C)c(OP(=O)(Oc2cc(C)ccc2C)[C@H](NC(=O)OCc2ccccc2)C(C)C)c1` here?
The inhibition was under 5%.

What about the inhibition [6] of the same molecule?
The inhibition was under 5%.

And the inhibition [7]?
Its inhibition is under 5%.

For `CC(C)c1ccc(OP(=O)(Oc2ccc(C(C)C)cc2)[C@@H](C)NC(=O)OCc2ccccc2)cc1`, which inhibition [6] is on record?
The inhibition was under 5%.

And the inhibition [7]?
The inhibition was under 5%.

With `CCc1ccc(OP(=O)(Oc2ccc(CC)cc2)[C@@H](C)NC(=O)OCc2ccccc2)cc1` as the molecule, how does the inhibition [6] read?
The inhibition was under 5%.

What about the inhibition [7] of the same molecule?
Its inhibition is under 5%.

— ChEMBL document CHEMBL1681697, “Simple phosphonic inhibitors of human neutrophil elastase” (Bioorg Med Chem Lett, 2011)
